Screens deposited in PubChem BioAssay by several laboratories.
Tb hexokinase: blocks Trypanosoma brucei hexokinase 1 activity. recombinant TbHK1, G6PDH-coupled NADH A340. inhibition, % at 10 µM. actives 0.11% (n = 220,000);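 active means inhibition of 50% or more in the single-dose primary screen; inactive means inhibition below 50%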
NPY1 pot ag: potentiates or activates human NPY-Y1 receptor; P25929; NPY-Y1 expressing cells, potentiator/agonist activation; activation, % at 3.6 µM; actives 0.37% (n = 220,000); AID 1304; in the data active means activation above about 33%, passing the limit was not always enough;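 further: cells stimulated with NPY at EC10 then isoproterenol at EC100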
Target sequence (P25929 whole entry, looked up): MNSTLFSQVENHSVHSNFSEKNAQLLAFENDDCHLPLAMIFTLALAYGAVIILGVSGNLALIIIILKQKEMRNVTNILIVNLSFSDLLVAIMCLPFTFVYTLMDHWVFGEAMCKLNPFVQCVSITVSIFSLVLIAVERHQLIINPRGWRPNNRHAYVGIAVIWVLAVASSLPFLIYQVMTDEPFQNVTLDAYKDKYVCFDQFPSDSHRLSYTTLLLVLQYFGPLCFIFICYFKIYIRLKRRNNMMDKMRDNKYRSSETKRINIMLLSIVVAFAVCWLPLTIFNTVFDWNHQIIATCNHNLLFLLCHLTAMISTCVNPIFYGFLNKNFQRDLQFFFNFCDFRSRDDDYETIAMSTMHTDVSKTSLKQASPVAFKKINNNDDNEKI
NPY2 pot ag: potentiators or agonists of human neuropeptide Y receptor Y2 | P49146 | cells expressing NPY-Y2, potentiator/agonist read-out | activation, % at 3.6 µM | actives 0.45% (n = 220,000) | AID 1359; in the data active means activation above about 27%;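 further: cells stimulated with NPY near EC25 plus isoproterenol at EC100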
NPY-Y2 antag: antagonists of human neuropeptide Y receptor Y2; P49146; inhibition, % at 2.7 µM; actives 0.99% (n = 140,000); AID 793; NPY-Y2 expressing cells, antagonist mode
m-calpain inh: blocks pig calpain II enzyme activity | inhibition, % at 16 µM | purified calpain II, fluorogenic peptide substrate, 30 min | actives 0.37% (n = 220,000) | AID 1236;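 active means inhibition above about 50%, limit read from the data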
NPY-Y1 antag: blocks the human neuropeptide Y Y1 receptor; actives 1% (n = 200,000); inhibition, % at 3.6 µM; P25929; HEK293-CNG Y1 cells, membrane potential fluorescence; NPY at EC95, then isoproterenol;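 active means inhibition above the campaign mean inhibition of all tested compounds plus 3 SD, cut at about 20% in these data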
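Test system – HEK293 Y1/CNG channel cell line · Also added – NPY agonist 25 nM, then isoproterenol 1 µM plus Ro 20-1724 25 µM · Compound dosing – one concentration, 3.6 µM, in 0.4% DMSO · Schedule – compound incubation 1 h at room temperature, readout 45 min post-stimulation · Technique – fluorescence, membrane potential probe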
NPY1 antag conf: confirmation of human neuropeptide Y receptor Y1 antagonists | shares compounds with NPY-Y1 antag | HEK293-CNG NPY-Y1, membrane potential fluorescence, cAMP; NPY challenge against isoproterenol-raised cAMP | AID 1254 | inhibition, % at 3.6 µM | actives 21% (n = 1,200); in the data active means inhibition above about 20%
NPY2 antag ctr: antagonizes human NPY-Y2, counter-screen to NPY-Y1 antagonists; shares compounds with NPY-Y1 antag; HEK293 NPY-Y2 CNG membrane potential fluorescence, antagonism; cells given NPY, then isoproterenol; inhibition, % at 3.6 µM; actives 28% (n = 1,200); AID 1255
Hits are given with their value. Rows were chosen to be rich in hits. Some 2.3% of all compounds tested hit in one or more screens of this group. Unless noted, no stated cut-off is given here; in the data, active means inhibition above about 17%; inactive means the rest.

For COc1ccccc1-c1cc(C(F)(F)F)nc(S(=O)(=O)CCCC(=O)N2CCCCC2C)n1 (configuration not stated) the results were Tb hexokinase inactive, NPY1 pot ag inactive, NPY2 pot ag inactive, NPY-Y2 antag inactive, m-calpain inh inactive, NPY-Y1 antag 25, NPY1 antag conf inactive and NPY2 antag ctr 44.
Screening Cc1cc(N/N=C2/CCCc3ccccc32)nc2ccccc12 returned Tb hexokinase inactive, NPY1 pot ag inactive, NPY2 pot ag inactive, m-calpain inh inactive, NPY-Y1 antag 28.8, NPY1 antag conf 32.0 and NPY2 antag ctr 29.4.
Screening CCN(CC)CCCN(C(=O)Cn1nnc(-c2ccc(OC)c(OC)c2)n1)C(C(=O)NC(C)(C)C)c1ccc(F)cc1 (configuration not stated) returned Tb hexokinase inactive, NPY1 pot ag inactive, NPY2 pot ag inactive, m-calpain inh inactive, NPY-Y1 antag 32.3, NPY1 antag conf 21.3 and NPY2 antag ctr 38.7.
Screening O=C(O)[C@H](Cc1ccccc1)NC(=O)N1CCN(c2cccc(C(F)(F)F)c2)CC1 returned Tb hexokinase inactive, NPY1 pot ag inactive, NPY2 pot ag inactive and m-calpain inh inactive.
Screening COc1cccc(-c2cc(C(=O)Nc3nc4ccccc4s3)c3ccccc3n2)c1 returned Tb hexokinase inactive, NPY1 pot ag inactive, NPY2 pot ag inactive, NPY-Y2 antag inactive, m-calpain inh inactive, NPY-Y1 antag 31, NPY1 antag conf 26 and NPY2 antag ctr 38.
O=C(COC(=O)C1CCN(C(=O)c2ccc(Cl)cc2)CC1)NC1CCS(=O)(=O)C1 (configuration not stated) was read as Tb hexokinase inactive, NPY1 pot ag inactive, NPY2 pot ag inactive, m-calpain inh inactive and NPY-Y1 antag inactive.
COc1cccc(CN(C(=O)Cc2c[nH]c3ccccc23)C(C(=O)NC2CCCCC2)c2ccc(C)o2)c1 (configuration not stated) was read as Tb hexokinase inactive, NPY1 pot ag inactive, NPY2 pot ag inactive, NPY-Y2 antag inactive, m-calpain inh inactive, NPY-Y1 antag 23, NPY1 antag conf inactive and NPY2 antag ctr inactive.
For CSc1ccc(CN2CCC(CO)(Cc3ccc(Cl)cc3)CC2)cc1 the results were Tb hexokinase inactive, NPY1 pot ag inactive, NPY2 pot ag inactive, m-calpain inh inactive, NPY-Y1 antag 52, NPY1 antag conf 39 and NPY2 antag ctr 48.
For CCNc1c(C(=O)O)ccc2c1C(=O)c1ccccc1C2=O the results were Tb hexokinase inactive, NPY1 pot ag inactive, NPY2 pot ag inactive, NPY-Y2 antag inactive, m-calpain inh inactive and NPY-Y1 antag inactive.
`OCCC1CN(C2CCN(c3ccccc3)CC2)CCN1Cc1ccc(F)c(F)c1` (configuration not stated) gave Tb hexokinase inactive, NPY1 pot ag inactive, NPY2 pot ag inactive, m-calpain inh inactive and NPY-Y1 antag inactive.
Screening COc1ccc(C2=NOC(C(=O)NCc3ccc(F)cc3)C2)cc1 (configuration not stated) returned Tb hexokinase inactive, NPY1 pot ag inactive, NPY2 pot ag inactive, NPY-Y2 antag inactive, m-calpain inh inactive, NPY-Y1 antag 41, NPY1 antag conf inactive and NPY2 antag ctr inactive.
COCCCNCCCCOc1c(Cl)cc(C)cc1Br was read as Tb hexokinase inactive, NPY1 pot ag inactive, NPY2 pot ag inactive, NPY-Y2 antag inactive, m-calpain inh inactive, NPY-Y1 antag 30.8, NPY1 antag conf inactive and NPY2 antag ctr inactive.
For CCOC(=O)N1CCN(C(=O)c2cn(CC)c3cc(N4CCN(C)CC4)c(F)cc3c2=O)CC1 the results were Tb hexokinase inactive, NPY1 pot ag inactive, NPY2 pot ag inactive, NPY-Y2 antag inactive, m-calpain inh inactive and NPY-Y1 antag inactive.
COc1ccc(C(=O)CSc2nnc(-c3ccccc3)o2)cc1 was read as Tb hexokinase inactive, NPY1 pot ag inactive, NPY2 pot ag inactive, NPY-Y2 antag inactive, m-calpain inh inactive and NPY-Y1 antag inactive.
`CC(C)CN1CCN(Cc2cccn2-c2ccccn2)CC1CCO` (configuration not stated) gave Tb hexokinase inactive, NPY1 pot ag inactive, NPY2 pot ag inactive, m-calpain inh inactive and NPY-Y1 antag inactive.
`COc1cc(NC(=O)C2COc3ccccc3O2)c(OC)cc1Cl` (configuration not stated) gave Tb hexokinase inactive, NPY1 pot ag inactive, NPY2 pot ag inactive, NPY-Y2 antag inactive, m-calpain inh inactive, NPY-Y1 antag 31.1, NPY1 antag conf inactive and NPY2 antag ctr inactive.
N#Cc1c(-c2ccco2)ccn(Cc2cccc(F)c2)c1=O was read as Tb hexokinase inactive, NPY1 pot ag inactive, NPY2 pot ag inactive, m-calpain inh inactive and NPY-Y1 antag inactive.
COC(=O)C1=CN(CCOC23CC4CC(CC(C4)C2)C3)C=C(C(=O)OC)C1c1ccsc1 was read as Tb hexokinase inactive, NPY1 pot ag inactive, NPY2 pot ag inactive, m-calpain inh inactive, NPY-Y1 antag 31, NPY1 antag conf 41 and NPY2 antag ctr 24.
For CC(C)COC(=O)Nc1nnc(SCc2ccccc2F)s1 the results were Tb hexokinase inactive, NPY1 pot ag inactive, NPY2 pot ag inactive, NPY-Y2 antag inactive, m-calpain inh inactive and NPY-Y1 antag inactive.
Cc1ccc(COC(=O)c2nn(-c3ccccc3)nc2N)cc1 was read as Tb hexokinase inactive, NPY1 pot ag inactive, NPY2 pot ag inactive, m-calpain inh inactive, NPY-Y1 antag 28.8, NPY1 antag conf 23.0 and NPY2 antag ctr inactive.
COc1ccc(CN2CCC(CO)(CCOc3ccccc3)CC2)c(OC)c1C was read as Tb hexokinase inactive, NPY1 pot ag inactive, NPY2 pot ag inactive, m-calpain inh inactive, NPY-Y1 antag 24.3, NPY1 antag conf inactive and NPY2 antag ctr inactive.
`CCNc1nnc(CCn2nc(C)c(Br)c2C)s1` gave Tb hexokinase inactive, NPY1 pot ag inactive, NPY2 pot ag inactive, m-calpain inh inactive and NPY-Y1 antag inactive.
Screening COc1cc(/C=C/C(=O)NC(C)CCc2ccccc2)cc(OC)c1OC (configuration not stated) returned Tb hexokinase inactive, NPY1 pot ag inactive, NPY2 pot ag inactive, NPY-Y2 antag inactive, m-calpain inh inactive, NPY-Y1 antag 22, NPY1 antag conf inactive and NPY2 antag ctr inactive.
Cc1cnc(NC(=O)c2cccc(S(=O)(=O)N3CC(C)OC(C)C3)c2)s1 (configuration not stated) was read as Tb hexokinase inactive, NPY1 pot ag inactive, NPY2 pot ag inactive, m-calpain inh inactive and NPY-Y1 antag inactive.
`c1ccc(Cc2nnc3sc(-c4ccccn4)nn23)cc1` gave Tb hexokinase inactive, NPY1 pot ag inactive, NPY2 pot ag inactive, NPY-Y2 antag inactive, m-calpain inh inactive and NPY-Y1 antag inactive.
CCC1C(c2ccccc2)N(C)C(c2ccccc2)CC1(O)c1ccccc1 (configuration not stated) was read as Tb hexokinase inactive, NPY1 pot ag inactive, NPY2 pot ag inactive, m-calpain inh inactive and NPY-Y1 antag inactive.
